Assay results as given in ChEMBL document CHEMBL2086320, “New synthetic inhibitors of fatty acid synthase with anticancer activity” (J Med Chem, 2012).
The source made the active and inactive calls. The calls are words filed in the database; no cut-off is given here.

Assays:
[1] = biological target: Carnitine O-palmitoyltransferase 1, liver isoform (Rattus norvegicus, UniProt P32198); test: Stimulation of rat CPT1A expressed in Pichia pastoris mitochondrial using [3H]carnitine after 3 mins by forward exchange method; format: ADME; conditions: 0.05 h
Outline: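 Mitochondria isolated from GS115 Pichia pastoris expressing rat CPT1A, used in a forward exchange assay with 200 µM inhibitor, 2 mM L-[³H]carnitine, 80 µM palmitoyl-CoA, 20 mM HEPES pH 7.0, 1% fatty-acid-free albumin and 40-75 mM KCl. Incubated 3 min at 30 °C, stopped with perchloric acid, butanol-extracted [³H]palmitoylcarnitine counted. Mean±SEM of at least three independent mitochondrial preparations.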

[2] = biological target: Receptor tyrosine-protein kinase erbB-2 (Homo sapiens) (UniProt P04626); test: Inhibition of HER2 phosphorylation in human SK-BR-3 cells after 2 hrs by Western blot analysis; format: cell-based
Outline: (§1)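 SK-Br3 cells treated for set times (6, 12 or 24 h; p-HER2 also at 2 h), trypsinized, and lysed in Tris pH 7.5/EDTA/NaCl/PMSF buffer. Equal protein resolved by SDS-PAGE (3-8% gel for HER2 forms, 4-12% gel for AKT/ERK). Blots blocked in 2.5% milk/TBS-T, primary antibody overnight at 4 °C, HRP secondary, chemiluminescence; β-actin reprobe as loading control. At least two independent experiments.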

SK-BR-3 [3] = test: Induction of apoptosis in human SKBR3 cells assessed as cleavage of PARP by Western blot analysis; format: functional, cell-based; conditions: TDE = time-dependent effect
Outline: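 SK-Br3 cells treated for up to 48 h, then immunoblotted for PARP on a 4-12% SDS gel. Intact PARP at 116 kDa, cleavage fragment at 89 kDa. Chemiluminescent detection with β-actin reprobe as loading control. At least two independent experiments.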

A549 = test: Cytotoxicity against human A549 cells; format: functional, cell-based
Outline: (§2)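 MTT colorimetric assay: cells seeded at 5 or 7 x 10³ cells/well, attached overnight, then given fresh medium with a range of compound concentrations for 48 h at 37 °C, 5% CO2. MTT added for 3 h, formazan dissolved in DMSO, absorbance read at 570 or 540 nm. IC50 as mean±SEM from at least two independent experiments in duplicate or triplicate.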

NCI-H460 = test: Cytotoxicity against human H460 cells; format: functional, cell-based; outline: as §2
[4] = Cytotoxicity against human HCC827 cells; format: functional, cell-based; outline: as §2
AU565 = test: Cytotoxicity against human AU565 cells; format: functional, cell-based; outline: as §2
BT-20 = test: Cytotoxicity against human BT20 cells; format: functional, cell-based; outline: as §2
MDA-MB-231 = test: Cytotoxicity against human MDA-MB-231 cells; format: functional, cell-based; outline: as §2
ZR-75-1 = test: Cytotoxicity against human ZR-75-1 cells; format: functional, cell-based; outline: as §2
MCF7 = test: Cytotoxicity against human MCF7 cells; format: functional, cell-based; outline: as §2
SK-BR-3 [5] = test: Cytotoxicity against human SKBR3 cells; format: functional, cell-based
Outline: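 SK-Br3 cells (McCoy's 5A, 10% FBS) in MTT assay: seeded at 5 or 7 x 10³ cells/well, attached overnight, exposed 48 h to a range of concentrations. MTT 3 h at 37 °C, formazan in DMSO, absorbance at 570 or 540 nm. IC50 as mean±SEM of two independent experiments in triplicate.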

SK-OV-3 = test: Cytotoxicity against human SKOV3 cells; format: functional, cell-based; outline: as §2
HepG2 = test: Cytotoxicity against human HepG2 cells; format: functional, cell-based; outline: as §2
SK-HEP1 = test: Cytotoxicity against human SKHEP1 cells; format: functional, cell-based; outline: as §2
Bel-7402 = test: Cytotoxicity against human Bel7402 cells; format: functional, cell-based; outline: as §2
A-431 = test: Cytotoxicity against human A431 cells; format: functional, cell-based; outline: as §2
PANC-1 = test: Cytotoxicity against human PANC1 cells; format: functional, cell-based; outline: as §2
HCT-116 = test: Cytotoxicity against human HCT116 cells; format: functional, cell-based; outline: as §2
[6] = biological target: Receptor tyrosine-protein kinase erbB-2 (Homo sapiens) (UniProt P04626); test: Inhibition of HER2 phosphorylation in human SK-BR-3 cells after 6 hrs by Western blot analysis; format: cell-based
Outline: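 SK-Br3 cells treated for 6, 12 or 24 h, harvested with trypsin-EDTA, lysed in Tris-HCl pH 7.5/EDTA/NaCl/PMSF buffer at 4 °C. Equal protein run on 3-8% SDS-PAGE and transferred to nitrocellulose. Membranes probed overnight at 4 °C with anti-phospho-HER2 mouse monoclonal, then peroxidase secondary and chemiluminescence. Re-probed for β-actin as loading control. Gels are representative of at least two independent experiments.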

SK-BR-3 [7] = test: Cytotoxicity against human SKBR3 cells transfected with FASN specific siRNA assessed as cell death up to 10 uM by MTT assay; format: functional, cell-based
Outline: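 SK-Br3 cells transfected with a pool of three FASN-specific siRNAs (72 h), run alongside control-transfected cells. MTT viability read after 24 h compound exposure instead of 48 h. Knockdown checked by FASN immunoblot with β-actin. Mean±SEM of three experiments in duplicate; Student's t-test against the same concentration in control-transfected cells.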

[8] = Selectivity ratio of IC50 for human HL7702 cells to IC50 for human SKBR3 cells; format: ADME, cell-based; conditions: HL7702 cells (normal) versus SKBR3 cells, read-out: Ratio IC50
[9] = Selectivity ratio of IC50 for human HMEpC cells to IC50 for human SKBR3 cells; format: ADME, cell-based, SK-BR-3; conditions: HMEpC cells (normal) versus SKBR3 cells, read-out: Ratio IC50
[10] = Antiproliferative activity against human HL7702 cells; format: cell-based; conditions: L02; outline: as §2
[11] = Antiproliferative activity against human HMEpC cells; format: cell-based; outline: as §2
SK-BR-3 [12] = test: Cytotoxicity against human SKBR3 cells after 48 hrs by MTT assay; format: functional, cell-based; conditions: SK-BR-3, 48 h; outline: as §2
[13] = biological target: Fatty acid synthase (Homo sapiens) (UniProt P49327); test: Inhibition of FASN in human SK-BR-3 cells assessed as oxidation of NADPH at 4 uM after 24 hrs by Spectrophotometric analysis relative to control; format: cell-based
SK-BR-3 [14] = test: Effect on total HER2 protein levels in human SKBR3 cells up to 6 hrs by Western blot analysis; format: functional, cell-based; outline: as §1
SK-BR-3 [15] = test: Effect on total HER2 protein levels in human SKBR3 cells up to 6 hrs by ELISA; format: functional, cell-based
FASN/HER2 (Homo sapiens) [16] = biological target: T1, FASN/HER2 (Homo sapiens) (UniProt P04626+P49327); test: Inhibition of FASN/HER2 in human SK-BR-3 cells assessed as reduction in p-ERK1/2 levels after 6 hrs by Western blot analysis; format: cell-based; outline: as §1
FASN/HER2 (Homo sapiens) [17] = biological target: T1, FASN/HER2 (Homo sapiens); test: Inhibition of FASN/HER2 in human SK-BR-3 cells assessed as reduction in p-AKT levels after 6 hrs by Western blot analysis; format: cell-based; outline: as §1
SK-BR-3 [18] = test: Effect on total AKT protein levels in human SKBR3 cells up to 24 hrs; format: functional, cell-based; outline: as §1
SK-BR-3 [19] = test: Effect on total HER protein levels in human SKBR3 cells up to 24 hrs; format: functional, cell-based; outline: as §1
[20] = biological target: Receptor tyrosine-protein kinase erbB-2 (Homo sapiens) (UniProt P04626); test: Inhibition of HER2 signaling in human SK-BR-3 cells up to 24 hrs; format: cell-based; outline: as §1
SK-BR-3 [21] = test: Effect on total ERK1/2 protein levels in human SKBR3 cells up to 24 hrs; format: functional, cell-based; outline: as §1
Mus musculus [22] = test: Toxicity against C57BL/6J mouse assessed as weight loss at 30 to 75 mg/kg, ip administered as single dose measured after 24 hrs; format: organism-based; design: dose 30-75 mg/kg, route intraperitoneal; conditions: in vivo
Outline: (§3)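 Male C57BL/6J mice, 12 weeks, 23-25 g, acclimatized one week on standard chow, 12 h/12 h light/dark, 22 °C; 4 per group. Fasted 12 h during dark cycle, then one i.p. injection (0.5 mL) of compound or vehicle (DMSO dissolved in RPMI 1640). Free access to chow for 24 h, then body weight recorded and behaviour observed. Weight data mean ± SEM, n=4.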

Mus musculus [23] = test: Toxicity against C57BL/6J mouse assessed as change in food intake at 30 to 75 mg/kg, ip administered as single dose measured after 24 hrs; format: organism-based; design: dose 30-75 mg/kg, route intraperitoneal; conditions: in vivo; outline: as §3
Mus musculus [24] = test: Toxicity against C57BL/6J mouse assessed as altered behaviour at 30 to 75 mg/kg, ip administered as single dose measured after 24 hrs; format: organism-based; design: dose 30-75 mg/kg, route intraperitoneal; conditions: in vivo; outline: as §3
Mus musculus [25] = test: Toxicity against C57BL/6J mouse assessed as signs of suffering at 30 to 75 mg/kg, ip administered as single dose measured after 24 hrs; format: organism-based; design: dose 30-75 mg/kg, route intraperitoneal; conditions: in vivo; outline: as §3
Mus musculus [26] = test: Toxicity against C57BL/6J mouse assessed as distress at 30 to 75 mg/kg, ip administered as single dose measured after 24 hrs; format: organism-based; design: dose 30-75 mg/kg, route intraperitoneal; conditions: in vivo; outline: as §3
Mus musculus [27] = test: Toxicity against C57BL/6J mouse assessed as weight loss at 30 mg/kg, ip administered as single dose measured after 24 hrs; format: organism-based; design: dose 30 mg/kg, route intraperitoneal; conditions: in vivo; outline: as §3
Mus musculus [28] = test: Toxicity against C57BL/6J mouse assessed as signs of suffering at 30 mg/kg, ip administered as single dose measured after 24 hrs; format: organism-based; design: dose 30 mg/kg, route intraperitoneal; conditions: in vivo; outline: as §3

Chain of Receptor tyrosine-protein kinase erbB-2 (Homo sapiens) (P04626 whole entry): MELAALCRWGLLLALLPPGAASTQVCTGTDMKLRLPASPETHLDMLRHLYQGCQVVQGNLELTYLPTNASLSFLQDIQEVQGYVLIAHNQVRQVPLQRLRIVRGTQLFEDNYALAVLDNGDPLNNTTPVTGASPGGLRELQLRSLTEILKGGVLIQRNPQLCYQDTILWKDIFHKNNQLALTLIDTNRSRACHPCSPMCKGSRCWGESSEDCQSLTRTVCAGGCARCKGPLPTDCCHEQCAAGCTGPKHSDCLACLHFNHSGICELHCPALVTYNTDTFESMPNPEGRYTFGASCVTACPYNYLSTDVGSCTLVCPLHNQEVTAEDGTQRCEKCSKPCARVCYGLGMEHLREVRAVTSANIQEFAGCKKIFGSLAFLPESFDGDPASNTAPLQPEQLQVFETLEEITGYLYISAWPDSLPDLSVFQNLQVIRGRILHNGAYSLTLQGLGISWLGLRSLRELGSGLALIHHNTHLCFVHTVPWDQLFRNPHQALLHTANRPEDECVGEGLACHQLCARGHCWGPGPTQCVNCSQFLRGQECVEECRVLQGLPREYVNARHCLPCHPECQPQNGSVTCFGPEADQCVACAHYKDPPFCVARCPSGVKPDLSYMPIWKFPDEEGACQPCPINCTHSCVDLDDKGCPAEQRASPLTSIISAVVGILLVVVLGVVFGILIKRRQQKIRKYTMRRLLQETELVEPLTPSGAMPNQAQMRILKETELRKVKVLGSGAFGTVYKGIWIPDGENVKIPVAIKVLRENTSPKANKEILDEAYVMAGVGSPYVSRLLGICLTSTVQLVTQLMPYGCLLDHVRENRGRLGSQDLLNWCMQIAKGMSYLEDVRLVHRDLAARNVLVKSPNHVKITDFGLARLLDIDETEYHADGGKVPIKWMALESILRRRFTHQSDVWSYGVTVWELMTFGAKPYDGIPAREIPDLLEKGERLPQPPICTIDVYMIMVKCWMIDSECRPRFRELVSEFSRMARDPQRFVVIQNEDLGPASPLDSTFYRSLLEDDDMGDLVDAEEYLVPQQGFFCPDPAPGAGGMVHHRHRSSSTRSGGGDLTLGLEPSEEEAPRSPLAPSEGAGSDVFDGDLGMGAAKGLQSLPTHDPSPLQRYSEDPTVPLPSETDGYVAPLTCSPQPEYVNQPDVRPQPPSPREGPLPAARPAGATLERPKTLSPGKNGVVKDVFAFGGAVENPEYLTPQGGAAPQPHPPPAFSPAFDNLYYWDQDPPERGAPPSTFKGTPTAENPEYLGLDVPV
T1 sequence (P04626 whole entry, looked up): as the sequence (P04626 whole entry) above
T1 sequence (P49327 whole entry, looked up): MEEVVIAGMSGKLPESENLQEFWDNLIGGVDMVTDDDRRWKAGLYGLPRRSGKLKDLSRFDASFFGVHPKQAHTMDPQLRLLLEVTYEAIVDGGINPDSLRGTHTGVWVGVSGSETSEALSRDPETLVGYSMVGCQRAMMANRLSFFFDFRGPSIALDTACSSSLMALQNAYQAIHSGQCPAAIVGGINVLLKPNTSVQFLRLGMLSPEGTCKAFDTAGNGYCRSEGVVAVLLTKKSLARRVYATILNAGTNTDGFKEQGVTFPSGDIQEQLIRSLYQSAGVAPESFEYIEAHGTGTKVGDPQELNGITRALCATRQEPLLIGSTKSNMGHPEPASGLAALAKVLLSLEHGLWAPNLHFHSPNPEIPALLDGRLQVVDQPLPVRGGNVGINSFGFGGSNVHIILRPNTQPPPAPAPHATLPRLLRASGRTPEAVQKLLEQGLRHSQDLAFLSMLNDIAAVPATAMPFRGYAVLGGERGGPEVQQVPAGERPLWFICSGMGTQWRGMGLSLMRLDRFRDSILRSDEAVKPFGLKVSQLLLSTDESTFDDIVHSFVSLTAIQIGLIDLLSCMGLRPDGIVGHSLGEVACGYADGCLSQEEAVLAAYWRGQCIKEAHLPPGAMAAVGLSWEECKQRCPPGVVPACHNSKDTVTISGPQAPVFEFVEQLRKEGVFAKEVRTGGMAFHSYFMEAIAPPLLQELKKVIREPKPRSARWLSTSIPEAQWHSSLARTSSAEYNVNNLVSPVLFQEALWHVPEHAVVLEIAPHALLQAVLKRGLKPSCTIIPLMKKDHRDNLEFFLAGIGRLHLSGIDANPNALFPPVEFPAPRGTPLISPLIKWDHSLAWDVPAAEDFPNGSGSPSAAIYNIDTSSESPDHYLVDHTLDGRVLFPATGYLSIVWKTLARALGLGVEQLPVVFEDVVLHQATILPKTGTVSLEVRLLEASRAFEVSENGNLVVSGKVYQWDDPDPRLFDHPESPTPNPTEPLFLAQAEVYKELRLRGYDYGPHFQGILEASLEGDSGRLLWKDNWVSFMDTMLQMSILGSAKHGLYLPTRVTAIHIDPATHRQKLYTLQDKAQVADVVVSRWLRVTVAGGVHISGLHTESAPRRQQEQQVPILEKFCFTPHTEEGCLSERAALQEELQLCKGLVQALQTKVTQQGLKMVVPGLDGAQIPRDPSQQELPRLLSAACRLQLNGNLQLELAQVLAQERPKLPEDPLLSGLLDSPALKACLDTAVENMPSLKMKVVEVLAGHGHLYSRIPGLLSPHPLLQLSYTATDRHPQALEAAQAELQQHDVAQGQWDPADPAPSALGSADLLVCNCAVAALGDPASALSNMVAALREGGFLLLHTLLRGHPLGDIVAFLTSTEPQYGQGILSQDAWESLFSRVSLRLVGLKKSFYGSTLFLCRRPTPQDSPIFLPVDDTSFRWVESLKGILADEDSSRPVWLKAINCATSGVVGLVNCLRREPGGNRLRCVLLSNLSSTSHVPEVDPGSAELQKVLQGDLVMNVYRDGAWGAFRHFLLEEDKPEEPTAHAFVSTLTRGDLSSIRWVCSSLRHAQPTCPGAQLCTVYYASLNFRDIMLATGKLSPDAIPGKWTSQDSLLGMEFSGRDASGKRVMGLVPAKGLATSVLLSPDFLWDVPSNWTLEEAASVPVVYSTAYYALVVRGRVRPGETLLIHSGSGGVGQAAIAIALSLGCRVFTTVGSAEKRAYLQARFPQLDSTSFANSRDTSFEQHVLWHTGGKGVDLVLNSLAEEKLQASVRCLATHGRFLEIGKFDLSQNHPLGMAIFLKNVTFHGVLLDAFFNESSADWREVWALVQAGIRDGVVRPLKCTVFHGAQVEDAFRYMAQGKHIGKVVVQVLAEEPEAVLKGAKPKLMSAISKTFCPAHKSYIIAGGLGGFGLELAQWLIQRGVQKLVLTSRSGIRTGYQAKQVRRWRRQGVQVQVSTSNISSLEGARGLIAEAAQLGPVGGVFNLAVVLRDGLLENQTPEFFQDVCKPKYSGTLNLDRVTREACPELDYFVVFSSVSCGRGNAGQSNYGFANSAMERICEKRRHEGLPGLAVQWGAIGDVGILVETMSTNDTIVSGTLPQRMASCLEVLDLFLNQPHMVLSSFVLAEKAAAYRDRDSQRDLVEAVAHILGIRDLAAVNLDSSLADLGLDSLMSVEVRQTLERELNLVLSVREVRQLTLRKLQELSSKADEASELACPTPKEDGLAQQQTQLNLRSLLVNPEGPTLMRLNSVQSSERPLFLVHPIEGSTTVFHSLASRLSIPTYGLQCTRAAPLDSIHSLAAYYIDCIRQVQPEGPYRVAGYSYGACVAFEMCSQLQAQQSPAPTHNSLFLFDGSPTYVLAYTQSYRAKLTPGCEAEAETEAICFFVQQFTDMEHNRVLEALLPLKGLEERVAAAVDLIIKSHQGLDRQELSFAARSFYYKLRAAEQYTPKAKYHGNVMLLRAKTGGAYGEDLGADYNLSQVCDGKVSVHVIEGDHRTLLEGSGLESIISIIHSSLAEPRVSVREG
Chain of Fatty acid synthase (Homo sapiens) (P49327 whole entry, looked up): as above

SMILES: O=C(Oc1ccc(-c2ccc(OC(=O)c3cc(O)c(O)c(O)c3)cc2)cc1)c1cc(O)c(O)c(O)c1
- Activity [1]: Non-toxic
- inhibition [2]: Active
- Activity (SK-BR-3 [3]): tde
- IC50 (A549): 17 µM
- IC50 (NCI-H460): 9 µM
- IC50 [4]: 14 µM
- IC50 (AU565): 24 µM
- IC50 (BT-20): 17 µM
- IC50 (MDA-MB-231): 5 µM
- IC50 (ZR-75-1): 1.9 µM
- IC50 (MCF7): 3.8 µM
- IC50 (SK-BR-3 [5]): 4 µM
- IC50 (SK-OV-3): 5 µM
- IC50 (HepG2): 70 µM
- IC50 (SK-HEP1): 56 µM
- IC50 (Bel-7402): 40 µM
- IC50 (A-431): 1.4 µM
- IC50 (PANC-1): 2.1 µM
- IC50 (HCT-116): 4 µM
- inhibition [6]: Active
- Activity (SK-BR-3 [7]): inactive
- selectivity ratio [8]: 10
- selectivity ratio [9]: 8
- IC50 [10]: 41 µM
- IC50 [11]: 31 µM
- IC50 (SK-BR-3 [12]): 4 µM
- inhibition [13]: 90%
- Activity (SK-BR-3 [14]): inactive
- Activity (SK-BR-3 [15]): inactive
- inhibition (FASN/HER2 (Homo sapiens) [16]): Active
- inhibition (FASN/HER2 (Homo sapiens) [17]): Active
- Activity (SK-BR-3 [18]): inactive
- Activity (SK-BR-3 [19]): inactive
- inhibition [20]: Active
- Activity (SK-BR-3 [21]): inactive
- Activity (Mus musculus [22]): Non-toxic
- Activity (Mus musculus [23]): Non-toxic
- Activity (Mus musculus [24]): Non-toxic
- Activity (Mus musculus [25]): Non-toxic
- Activity (Mus musculus [26]): Non-toxic

SMILES: C=C1C(=O)O[C@H](CCCCCCCC)[C@H]1C(=O)O (relative stereo)
- Activity (Mus musculus [27]): 21%
- Activity (Mus musculus [28]): Toxic
